The source of these data is ChEMBL document CHEMBL3734686, “Synthesis, Photophysical Properties, and Biological Evaluation of trans-Bisthioglycosylated Tetrakis(fluorophenyl)chlorin for Photodynamic Therapy” (J Med Chem, 2015).

For one series, the system named is Stomach. Put plainly: Drug uptake in BALB/c mouse stomach implanted with mouse 4T1 cells assessed per gram of tissue at 0.18 mg/kg, ip after 24 hrs by HPLC-based fluorescence analysis. It is filed as ADME, organism-based. The note with it: in vivo. Summed up:
(§1)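 Female BALB/c mice with 4T1 cells (1 × 10^6 in HBSS) implanted in left rear thigh; single i.p. dose, 7 in ethanol/PEG400/H2O (2/3/5) with 0.1% DMSO, mono-L-aspartyl chlorin e6 in saline; kept dark until sacrifice. Tissues washed, frozen, homogenized in CH3OH/DMSO/H2O (32/8/1), centrifuged 2300×g; supernatant analysed by HPLC with fluorescence detection; three animals per time point.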

The subject of the next series is 4T1. Put plainly: Drug uptake in mouse 4T1 cells implanted in BALB/c mouse assessed per gram of tissue at 0.18 mg/kg, ip after 12 hrs by HPLC-based fluorescence analysis. It is filed as ADME, organism-based. The following applies: in vivo. Summed up:
as §1

The next series deals with Zone of skin. Description: Drug uptake in BALB/c mouse skin implanted with mouse 4T1 cells assessed per gram of tissue at 0.18 mg/kg, ip after 6 hrs by HPLC-based fluorescence analysis. It is filed as ADME, organism-based. The note with it: in vivo. Summed up:
as §1

Series [1] is described as follows: Induction of reactive oxygen generation assessed as quantum yield of singlet oxygen generation in O2 saturated D2O containing 0.1% DMSO by spectrometry. It is filed as physicochemical. Put shortly:
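Photosensitizer in D2O with 0.1% DMSO, absorbance set to 0.4 at its excitation wavelength, oxygen-purged 1 min; singlet-oxygen luminescence recorded with NIR photomultiplier cooled to 193 K; TPPS as reference.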

Series [2] in a line: Drug uptake in BALB/c mouse small intestine implanted with mouse 4T1 cells assessed per gram of tissue at 0.18 mg/kg, ip after 6 hrs by HPLC-based fluorescence analysis. The format is ADME, organism-based. The following applies: in vivo. Put shortly:
as §1

For another series, the system named is Heart. Description: Drug uptake in BALB/c mouse heart implanted with mouse 4T1 cells assessed per gram of tissue at 0.18 mg/kg, ip after 6 hrs by HPLC-based fluorescence analysis. The format is ADME, organism-based. The following applies: in vivo. Put shortly: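 Female BALB/c mice bearing 4T1 thigh tumours received an i.p. dose in ethanol/PEG400/H2O (2/3/5) with 0.1% DMSO, or in saline, and were kept dark until killed. Tissues were weighed (100 mg), homogenised in CH3OH/DMSO/H2O (32/8/1) and centrifuged twice at 2300×g at 4°C. Supernatants were analysed by HPLC with fluorescence detection (λex 404/λem 654 nm or λex 400/λem 666 nm). n = 3 per time point.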

Series [3] concerns Spleen. Description: Drug uptake in BALB/c mouse spleen implanted with mouse 4T1 cells assessed per gram of tissue at 0.18 mg/kg, ip after 72 hrs by HPLC-based fluorescence analysis. It is filed as ADME, organism-based. The note with it: in vivo. Summed up:
as §1

In series [4] the test system is Spleen. Put plainly: Drug uptake in BALB/c mouse spleen implanted with mouse 4T1 cells assessed per gram of tissue at 0.18 mg/kg, ip after 48 hrs by HPLC-based fluorescence analysis. It is filed as ADME, organism-based. The note with it: in vivo. Summed up:
as §1

As for `CN1CC2C3=N/C(=C(/c4c(F)c(F)c(S[C@@H]5O[C@H](CO)[C@@H](O)[C@H](O)[C@H]5O)c(F)c4F)C4=N/C(=C(/c5c(F)c(F)c(F)c(F)c5F)c5ccc([nH]5)/C(c5c(F)c(F)c(S[C@@H]6O[C@H](CO)[C@@H](O)[C@H](O)[C@H]6O)c(F)c5F)=C5/C=CC(=N5)C3c3c(F)c(F)c(F)c(F)c3F)C=C4)C2C1` (stereo partly drawn), the Drug uptake with Stomach came out at 31 ng/g; with 4T1, 4 ng/g; in the series with Zone of skin it was 5 ng; in series [2] it was 90 ng; with Heart, 24 ng/g; in the series on Spleen [3] it was 8 ng. The same compound yielded a Drug uptake in the series on Spleen [4] of 14 ng. In addition, in series [1], the Activity came to 0.25.
